From ChEMBL document CHEMBL4680084, “New β-Lactam Derivatives Modulate Cell Adhesion and Signaling Mediated by RGD-Binding and Leukocyte Integrins” (J Med Chem, 2016)
The source made the active and inactive calls. No cut-off for these calls is given here.

Assays:
Integrin alpha-V/beta-6 [1] = target: T1, Integrin alpha-V/beta-6 (Homo sapiens, UniProt P06756+P18564); test: Inhibition of fibronectin binding to alphaVbeta6 isolated form human HT-29 cells incubated for 1 hr by […] competitive solid-phase binding assay; assay type: tissue-based
Integrin alpha-V/beta-5 [2] = target: T2, Integrin alpha-V/beta-5 (Homo sapiens, UniProt P06756+P18084); test: Inhibition of fibrinogen binding to alphaVbeta5 isolated form human mCf7 cells incubated for 1 hr by […] competitive solid-phase binding assay
MCF7 = test: Toxicity in human MCF7 cells assessed as induction of cell necrosis and/or apoptosis incubated for 3 hrs by annexin V-PE and 7-AAD staining based by flow cytometry; details: mcf7, 3 h
How it was run: (§1)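 After 3 h incubation, cells resuspended in complete medium and stained with annexin V-PE/7-AAD reagent for 20 min at room temperature in the dark. Flow cytometry sorted cells into viable, early apoptotic and late apoptotic/necrotic populations.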

Integrin alpha-V/beta-6 [3] = target: T1, Integrin alpha-V/beta-6; test: Agonist activity at alphaVbeta6 in human HT-29 cells assessed as increase in cell adhesion to fibronectin pre-incubated for 30 mins before fibronectin and further incubated for 1 hr by nitrophenyl-N-acetyl-beta-D-glucosaminide substrate based chromogenic assay
How it was run: (§2)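 Compound or methanol vehicle pre-incubated with cells for 30 min at room temperature. Cells then plated on wells coated overnight at 4 °C with fibronectin 10 µg/mL (SK-MEL-24, K562, HT-29) or fibrinogen 10 µg/mL (MCF7, HEL). Seeding was 50,000 cells/well, or 100000 for HEL. Adhesion ran 1 h at room temperature. Wells washed with 1% BSA/PBS. Adherent cells read by hexosaminidase substrate, absorbance 405 nm. Quadruplicate, at least three repeats.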

[4] = target: T3, Integrin alpha-IIb/beta-3 (Homo sapiens, UniProt P05106+P08514); test: Inhibition of fibrinogen binding to alpha2bbeta3 isolated from human HEL cells incubated for 1 hr by […] competitive solid-phase binding assay
Integrin alpha-V/beta-3 [5] = target: T4, Integrin alpha-V/beta-3 (Homo sapiens, UniProt P05106+P06756); test: Inhibition of fibronectin binding to human recombinant alphaVbeta3 expressed in HEK293 cells incubated for 1 hr by […] competitive solid-phase binding assay; assay type: cell-based
Integrin alpha-V/beta-3 [6] = target: T4, Integrin alpha-V/beta-3; test: Agonist activity at alphaVbeta3 in human SK-MEL-24 cells assessed as increase in cell adhesion to fibronectin at 2 to 10 ug/ml pre-incubated for 30 mins and further incubated for 1 hr by nitrophenyl-N-acetyl-beta-D-glucosaminide substrate based chromogenic assay; details: filed as agonist, dose 2-10 µg/ml, time 90.0 min
HEL = test: Toxicity in human HEL cells assessed as induction of cell necrosis and/or apoptosis incubated for 3 hrs by annexin V-PE and 7-AAD staining based by flow cytometry; how it was run: as §1
Integrin alpha-4/beta-1 [7] = target: T5, Integrin alpha-4/beta-1 (Homo sapiens, UniProt P05556+P13612); test: Inhibition of fibronectin binding to […] isolated from human Jurkat E6.1 cells incubated for 1 hr by scintillation-proximity assay based competitive solid-phase binding assay; assay type: tissue-based
[8] = target: T3, Integrin alpha-IIb/beta-3; test: Agonist activity at alpha2bbeta3 in human HEL cells assessed as increase in cell adhesion to fibrinogen pre-incubated for 30 mins before fibrinogen and further incubated for 1 hr by nitrophenyl-N-acetyl-beta-D-glucosaminide substrate based chromogenic assay
How it was run: as §2, with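 “BSA/PBS.” for “BSA/PBS. Adherent cells read by hexosaminidase substrate, absorbance 405 nm.”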

Integrin alpha-5/beta-1 [9] = target: T6, Integrin alpha-5/beta-1 (Homo sapiens, UniProt P05556+P08648); test: Inhibition of fibronectin binding to alpha5beta1 isolated from human K562 cells incubated for 1 hr by […] competitive solid-phase binding assay; assay type: tissue-based
How it was run: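 Plates coated overnight at 4 °C in carbonate buffer pH 9.6 with fibronectin 0.5 µg/mL (αvβ3, αvβ6, α5β1), fibrinogen 10 µg/mL (αIIbβ3, αvβ5) or ICAM-1 (αLβ2). Blocked 1 h in buffer containing Ca/Mg/Mn 1 mM each and 1% BSA. Purified integrin (3–10 µg/mL) incubated with compound (10⁻⁴–10⁻¹⁰ M) 1 h at room temperature. Bound integrin detected with primary antibody then AlexaFluor488 secondary, Ex485/Em535. Duplicate, at least three repeats.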

Integrin alpha-V/beta-3 [10] = target: T4, Integrin alpha-V/beta-3; test: Agonist activity at alphaVbeta3 in human SK-MEL-24 cells assessed as increase in cell adhesion to fibronectin at 10 ug/ml pre-incubated for 30 mins and further incubated for 1 hr in presence of neutralizing antibody against the alphaV integrin subunit by nitrophenyl-N-acetyl-beta-D-glucosaminide substrate based chromogenic assay; details: dose 10.0 µg/ml, time 90.0 min
Integrin alpha-4/beta-1 [11] = target: T5, Integrin alpha-4/beta-1; test: Agonist activity at alpha4beta1 in human Jurkat E6.1 cells assessed as increase in cell adhesion to VCAM1 pre-incubated for 30 mins before VCAM1 and further incubated for 30 mins by […]; assay type: cell-based
How it was run: (§3)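 Jurkat E6.1 cells labelled with CellTracker green CMFDA (12.5 µM, 30 min, 37 °C), washed, then pre-incubated 30 min at 37 °C with compound or methanol. Plated at 500,000/well on VCAM-1 (α4β1) or ICAM-1 (αLβ2) coated wells (5 µg/mL) for 30 min at 37 °C. Cells lysed in 0.5% Triton X-100; fluorescence read Ex485/Em535. Quadruplicate, at least three repeats.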

Integrin alpha-V/beta-3 [12] = target: T4, Integrin alpha-V/beta-3; test: Agonist activity at alphaVbeta3 in human SK-MEL-24 cells assessed as increase in cell adhesion to fibronectin at 10 ug/ml pre-incubated for 30 mins and further incubated for 1 hr in presence of in presence of integrin antagonist c(-RGDfV) by nitrophenyl-N-acetyl-beta-D-glucosaminide substrate based chromogenic assay; details: dose 10.0 µg/ml, time 90.0 min
K562 = test: Toxicity in human K562 cells assessed as induction of cell necrosis and/or apoptosis incubated for 3 hrs by annexin V-PE and 7-AAD staining based by flow cytometry; details: k562, 3 h; how it was run: as §1
Integrin alpha-V/beta-5 [13] = target: T2, Integrin alpha-V/beta-5; test: Agonist activity at alphaVbeta5 in human MCF7 cells assessed as increase in cell adhesion to fibrinogen pre-incubated for 30 mins before fibrinogen and further incubated for 1 hr by nitrophenyl-N-acetyl-beta-D-glucosaminide substrate based chromogenic assay; how it was run: as §2
HT-29 = test: Toxicity in human HT-29 cells assessed as induction of cell necrosis and/or apoptosis incubated for 3 hrs by annexin V-PE and 7-AAD staining based by flow cytometry; details: ht-29, 3 h; how it was run: as §1
[14] = target: T7, Integrin alpha-L/beta-2 (LFA-1) (Homo sapiens, UniProt P05107+P20701); test: Antagonist activity at alphaLbeta2 in human Jurkat E6.1 cells assessed as reduction in cell adhesion to ICAM1 pre-incubated for 30 mins before ICAM1 and further incubated for 30 mins by […]; assay type: cell-based; how it was run: as §3
[15] = target: T3, Integrin alpha-IIb/beta-3; test: Antagonist activity at alpha2bbeta3 in human HEL cells assessed as reduction in cell adhesion to fibrinogen pre-incubated for 30 mins before fibrinogen and further incubated for 1 hr by nitrophenyl-N-acetyl-beta-D-glucosaminide substrate based chromogenic assay
How it was run: as §2, with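 “BSA/PBS.” for “BSA/PBS. Adherent cells read by hexosaminidase substrate, absorbance 405 nm.”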

SK-MEL-24 = test: Toxicity in human SK-MEL-24 cells assessed as induction of cell necrosis and/or apoptosis incubated for 3 hrs by annexin V-PE and 7-AAD staining based by flow cytometry; details: sk-mel-24, 3 h; how it was run: as §1
Integrin alpha-4/beta-1 [16] = target: T5, Integrin alpha-4/beta-1; test: Antagonist activity at alpha4beta1 in human Jurkat E6.1 cells assessed as reduction in cell adhesion to VCAM1 pre-incubated for 30 mins before VCAM1 and further incubated for 30 mins by […]; assay type: cell-based
Integrin alpha-4/beta-1 [17] = target: T5, Integrin alpha-4/beta-1; test: Antagonist activity at alpha4beta1 in human Jurkat E6.1 cells assessed as reduction in exposure of HUTS-21 epitope measured by mAb binding; assay type: cell-based; details: filed as antagonist
How it was run: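 Jurkat E6.1 cells at 10⁶/mL in 1% BSA/HBSS incubated 30 min at 37 °C with compound. PE-labelled HUTS-21 mAb then added for 45 min at room temperature. Cells washed, 10,000 analysed by flow cytometry. MFI corrected to isotype control set to 0. Four independent experiments in duplicate.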

[18] = target: T7, Integrin alpha-L/beta-2 (LFA-1); test: Agonist activity at alphaLbeta2 in human Jurkat E6.1 cells assessed as increase in cell adhesion to ICAM1 pre-incubated for 30 mins before ICAM1 and further incubated for 30 mins by […]; assay type: cell-based; how it was run: as §3
Integrin alpha-4/beta-1 [19] = target: T5, Integrin alpha-4/beta-1; test: Antagonist activity at alpha4beta1 in human Jurkat E6.1 cells assessed as reduction in VCAM-1 induced ERK1/2 phosphorylation at 1 to 100 nM by Western blot analysis; assay type: cell-based; details: filed as antagonist, dose 1-100 nM
Integrin alpha-V/beta-6 [20] = target: T1, Integrin alpha-V/beta-6; test: Antagonist activity at alphaVbeta6 in human HT-29 cells assessed as reduction in cell adhesion to fibronectin pre-incubated for 30 mins before fibronectin and further incubated for 1 hr by nitrophenyl-N-acetyl-beta-D-glucosaminide substrate based chromogenic assay
How it was run: as §2, with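 “BSA/PBS.” for “BSA/PBS. Adherent cells read by hexosaminidase substrate, absorbance 405 nm.”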

Integrin alpha-V/beta-5 [21] = target: T2, Integrin alpha-V/beta-5; test: Antagonist activity at alphaVbeta5 in human MCF7 cells assessed as reduction in cell adhesion to fibrinogen pre-incubated for 30 mins before fibrinogen and further incubated for 1 hr by nitrophenyl-N-acetyl-beta-D-glucosaminide substrate based chromogenic assay
How it was run: as §2, with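 “BSA/PBS.” for “BSA/PBS. Adherent cells read by hexosaminidase substrate, absorbance 405 nm.”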

Integrin alpha-V/beta-3 [22] = target: T4, Integrin alpha-V/beta-3; test: Antagonist activity at alphaVbeta3 in human SK-MEL-24 cells assessed as reduction in cell adhesion to fibronectin pre-incubated for 30 mins before fibronectin and further incubated for 1 hr by nitrophenyl-N-acetyl-beta-D-glucosaminide substrate based chromogenic assay
How it was run: as §2, with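 “BSA/PBS.” for “BSA/PBS. Adherent cells read by hexosaminidase substrate, absorbance 405 nm.”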

Integrin alpha-V/beta-3 [23] = target: T4, Integrin alpha-V/beta-3; test: Agonist activity at alphaVbeta3 in human SK-MEL-24 cells assessed as increase in cell adhesion to fibronectin pre-incubated for 30 mins before fibronectin and further incubated for 1 hr by nitrophenyl-N-acetyl-beta-D-glucosaminide substrate based chromogenic assay; how it was run: as §2
Integrin alpha-5/beta-1 [24] = target: T6, Integrin alpha-5/beta-1; test: Antagonist activity at alpha5beta1 in human K562 cells assessed as reduction in cell adhesion to fibronectin pre-incubated for 30 mins before fibronectin and further incubated for 1 hr by nitrophenyl-N-acetyl-beta-D-glucosaminide substrate based chromogenic assay; how it was run: as §2

In the case of `NCc1ccc(NC(=O)N2C(=O)CC2CC(=O)O)cc1.O=C(O)C(F)(F)F` (stereo unspecified), the IC50 (Integrin alpha-V/beta-6 [1]) is reported as 80.5 nM, the IC50 (Integrin alpha-V/beta-5 [2]) is reported as 3.8 nM and the Activity (MCF7) is reported as “Non-Toxic”. For the same compound, the EC50 (Integrin alpha-V/beta-6 [3]) was 167 nM, the IC50 [4] was greater than 1000 nM and the IC50 (Integrin alpha-V/beta-3 [5]) was 5.6 nM. For the same compound, the Activity (Integrin alpha-V/beta-3 [6]) was “Dose-dependent effect”, the Activity (HEL) was “Non-Toxic” and the IC50 (Integrin alpha-4/beta-1 [7]) was greater than 1000 nM. For the same compound, the EC50 [8] was greater than 5000 nM, the IC50 (Integrin alpha-5/beta-1 [9]) was 5.5 nM and the Activity (Integrin alpha-V/beta-3 [10]) was “inactive”. The EC50 (Integrin alpha-4/beta-1 [11]) was greater than 5000 nM, the Activity (Integrin alpha-V/beta-3 [12]) was “inactive” and the Activity (K562) was “Non-Toxic”. For the same compound, the EC50 (Integrin alpha-V/beta-5 [13]) was 5.09 nM, the Activity (HT-29) was “Non-Toxic” and the IC50 [14] was 2410 nM. The IC50 [15] was greater than 5000 nM, the Activity (SK-MEL-24) was “Non-Toxic” and the IC50 (Integrin alpha-4/beta-1 [16]) was greater than 5000 nM.
For `Nc1ccc(CNC(=O)N2C(=O)C[C@H]2C(=O)O)cc1.O=C(O)C(F)(F)F`, the IC50 (Integrin alpha-V/beta-6 [1]) was greater than 1000 nM, the IC50 (Integrin alpha-V/beta-5 [2]) was greater than 1000 nM and the Activity (Integrin alpha-4/beta-1 [17]) was “Dose-dependent effect”. The Activity (MCF7) was “Non-Toxic”, the EC50 (Integrin alpha-V/beta-6 [3]) was greater than 5000 nM and the IC50 [4] was greater than 1000 nM. The IC50 (Integrin alpha-V/beta-3 [5]) was greater than 1000 nM, the EC50 [18] was greater than 5000 nM and the Activity (Integrin alpha-4/beta-1 [19]) was “Dose-dependent effect”. The IC50 (Integrin alpha-V/beta-6 [20]) was greater than 5000 nM, the IC50 (Integrin alpha-V/beta-5 [21]) was greater than 5000 nM and the Activity (HEL) was “Non-Toxic”. It also gave an IC50 (Integrin alpha-V/beta-3 [22]) greater than 5000 nM, an IC50 (Integrin alpha-4/beta-1 [7]) of 7.6 nM and an EC50 [8] greater than 5000 nM. The IC50 (Integrin alpha-5/beta-1 [9]) was 331 nM, the EC50 (Integrin alpha-V/beta-3 [23]) was greater than 5000 nM and the IC50 (Integrin alpha-5/beta-1 [24]) was 525 nM. The Activity (K562) was “Non-Toxic”, the EC50 (Integrin alpha-V/beta-5 [13]) was greater than 5000 nM and the Activity (HT-29) was “Non-Toxic”. For the same compound, the IC50 [14] was greater than 5000 nM, the IC50 [15] was greater than 5000 nM and the Activity (SK-MEL-24) was “Non-Toxic”. The IC50 (Integrin alpha-4/beta-1 [16]) was 8.8 nM.
